# Measurements: ChEMBL document CHEMBL3853298, “Total synthesis and in vitro bioevaluation of clavaminols A, C, H & deacetyl clavaminol H as potential chemotherapeutic and antibiofilm agents” (Eur J Med Chem, 2016)
# How the values were obtained:
# [1] = Cytotoxicity against human SKOV3 cells assessed as cell growth inhibition by MTT assay; type: functional, cell-based; details: SK-OV-3
# [2] = Cytotoxicity against human DU145 cells assessed as cell growth inhibition by MTT assay; type: functional, cell-based; details: DU-145
# [3] = system: Staphylococcus aureus; assay: Antibacterial activity against Staphylococcus aureus MTCC 96 after 24 hrs by well diffusion method; type: functional; details: MTCC 96, 24 h
# Outline: (§1)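 Bacteria spread (0.1 mL suspension) on Mueller-Hinton agar; 6.0 mm wells loaded with compound over a 250 to 0.48 per-well dose range, methanol as negative control. Incubated 24 h at 37 °C. MIC taken as the lowest concentration still giving an inhibition zone. Duplicates, mean reported.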
# [4] = system: Bacillus subtilis; assay: Antibacterial activity against Bacillus subtilis MTCC 121 after 24 hrs by well diffusion method; type: functional; details: MTCC 121, 24 h; outline: as §1
# [5] = system: Micrococcus luteus; assay: Antibacterial activity against Micrococcus luteus MTCC 2470 after 24 hrs by well diffusion method; type: functional; details: MTCC 2470, 24 h; outline: as §1
# [6] = system: Staphylococcus aureus; assay: Antibacterial activity against Staphylococcus aureus MLS16 MTCC 2940 after 24 hrs by well diffusion method; type: functional; details: MLS16 MTCC 2940, 24 h; outline: as §1
# [7] = system: Raoultella planticola; assay: Antibacterial activity against Klebsiella planticola MTCC 530 after 24 hrs by well diffusion method; type: functional; details: MTCC 530, 24 h; outline: as §1
# [8] = system: Escherichia coli; assay: Antibacterial activity against Escherichia coli MTCC 739 after 24 hrs by well diffusion method; type: functional; details: MTCC 739, 24 h; outline: as §1
# [9] = system: Pseudomonas aeruginosa; assay: Antibacterial activity against Pseudomonas aeruginosa MTCC 2453 after 24 hrs by well diffusion method; type: functional; details: MTCC 2453, 24 h; outline: as §1
# [10] = system: Candida albicans; assay: Antifungal activity against Candida albicans MTCC 227 after 24 hrs by well diffusion method; type: functional; details: MTCC 227, 24 h
# Outline: (§2)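 Candida/Issatchenkia lawns (0.1 mL suspension) on Mueller-Hinton agar; 6.0 mm bored wells receive compound across a 250 to 0.48 per-well dose range, methanol as negative control. Plates kept 24 h at 30 °C. MIC is the lowest concentration producing a visible inhibition zone. Duplicate runs, mean values.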
# [11] = system: Candida albicans; assay: Antifungal activity against Candida albicans MTCC 183 after 24 hrs by well diffusion method; type: functional; details: MTCC 183, 24 h; outline: as §2
# [12] = system: Candida albicans; assay: Antifungal activity against Candida albicans MTCC 854 after 24 hrs by well diffusion method; type: functional; details: MTCC 854, 24 h; outline: as §2
# [13] = system: Candida albicans; assay: Antifungal activity against Candida albicans MTCC 1637 after 24 hrs by well diffusion method; type: functional; details: MTCC 1637, 24 h; outline: as §2
# [14] = system: Candida albicans; assay: Antifungal activity against Candida albicans MTCC 3017 after 24 hrs by well diffusion method; type: functional; details: MTCC 3017, 24 h; outline: as §2
# [15] = system: Candida albicans; assay: Antifungal activity against Candida albicans MTCC 3018 after 24 hrs by well diffusion method; type: functional; details: MTCC 3018, 24 h; outline: as §2
# [16] = system: Candida albicans; assay: Antifungal activity against Candida albicans MTCC 3958 after 24 hrs by well diffusion method; type: functional; details: MTCC 3958, 24 h; outline: as §2
# [17] = system: Candida albicans; assay: Antifungal activity against Candida albicans MTCC 4748 after 24 hrs by well diffusion method; type: functional; details: MTCC 4748, 24 h; outline: as §2
# [18] = system: Candida albicans; assay: Antifungal activity against Candida albicans MTCC 7315 after 24 hrs by well diffusion method; type: functional; details: MTCC 7315, 24 h; outline: as §2
# [19] = Antifungal activity against Candida parapsilosis MTCC 1744 after 24 hrs by well diffusion method; type: functional; outline: as §2
# [20] = system: [Candida] aaseri; assay: Antifungal activity against Candida aaseri MTCC 1962 after 24 hrs by well diffusion method; type: functional; details: Yamadazyma aaseri, MTCC 1962, 24 h; outline: as §2
# [21] = Antifungal activity against Candida glabrata MTCC 3019 after 24 hrs by well diffusion method; type: functional; details: Nakaseomyces glabratus; outline: as §2
# [22] = Antifungal activity against Candida krusei MTCC 3020 after 24 hrs by well diffusion method; type: functional; details: Pichia kudriavzevii; outline: as §2
# [23] = system: Pichia sporocuriosa; assay: Antifungal activity against Issatchenkia hanoiensis MTCC 4755 after 24 hrs by well diffusion method; type: functional; details: MTCC 4755, 24 h; outline: as §2
# [24] = system: Staphylococcus aureus; assay: Bactericidal activity against Staphylococcus aureus MTCC 96 after 24 hrs; type: functional; details: MTCC 96, 24 h
# Outline: (§3)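 Broth macrodilution in Mueller Hinton broth, compound serially diluted from 150 down to 0. Overnight bacterial culture added to a final 1.5 × 10^8 CFU/mL (0.5 McFarland), 24 h at 37 °C. Suspension then subcultured onto Mueller Hinton agar for 24 h at 37 °C. MBC is the lowest concentration killing the strain. Duplicates.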
# [25] = system: Bacillus subtilis; assay: Bactericidal activity against Bacillus subtilis MTCC 121 after 24 hrs; type: functional; details: MTCC 121, 24 h; outline: as §3
# [26] = system: Staphylococcus aureus; assay: Bactericidal activity against Staphylococcus aureus MLS16 MTCC 2940 after 24 hrs; type: functional; details: MLS16 MTCC 2940, 24 h; outline: as §3
# [27] = system: Micrococcus luteus; assay: Bactericidal activity against Micrococcus luteus MTCC 2470 after 24 hrs; type: functional; details: MTCC 2470, 24 h; outline: as §3
# [28] = system: Raoultella planticola; assay: Bactericidal activity against Klebsiella planticola MTCC 530 after 24 hrs; type: functional; details: MTCC 530, 24 h; outline: as §3
# [29] = system: Escherichia coli; assay: Bactericidal activity against Escherichia coli MTCC 739 after 24 hrs; type: functional; details: MTCC 739, 24 h; outline: as §3
# [30] = system: Pseudomonas aeruginosa; assay: Bactericidal activity against Pseudomonas aeruginosa MTCC 2453 after 24 hrs; type: functional; details: MTCC 2453, 24 h; outline: as §3
# [31] = system: Candida albicans; assay: Fungicidal activity against Candida albicans MTCC 183 after 24 hrs; type: functional; details: MTCC 183, 24 h
# Outline: (§4)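 Candida grown overnight in Mueller Hinton broth. Compound serially diluted in the same broth from 150 to 0 and inoculated to a final 1.5 × 10^8 CFU/mL (0.5 McFarland), then 24 h at 37 °C. Tube contents plated onto Mueller Hinton agar for 24 h at 37 °C. MFC is the lowest concentration killing the yeast. Duplicates.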
# [32] = system: Candida albicans; assay: Fungicidal activity against Candida albicans MTCC 227 after 24 hrs; type: functional; details: MTCC 227, 24 h; outline: as §4
# [33] = system: Candida albicans; assay: Fungicidal activity against Candida albicans MTCC 854 after 24 hrs; type: functional; details: MTCC 854, 24 h; outline: as §4
# [34] = system: Candida albicans; assay: Fungicidal activity against Candida albicans MTCC 1637 after 24 hrs; type: functional; details: MTCC 1637, 24 h; outline: as §4
# [35] = system: Candida albicans; assay: Fungicidal activity against Candida albicans MTCC 3017 after 24 hrs; type: functional; details: MTCC 3017, 24 h; outline: as §4
# [36] = system: Candida albicans; assay: Fungicidal activity against Candida albicans MTCC 3018 after 24 hrs; type: functional; details: MTCC 3018, 24 h; outline: as §4
# [37] = system: Candida albicans; assay: Fungicidal activity against Candida albicans MTCC 3958 after 24 hrs; type: functional; details: MTCC 3958, 24 h; outline: as §4
# [38] = system: Candida albicans; assay: Fungicidal activity against Candida albicans MTCC 4748 after 24 hrs; type: functional; details: MTCC 4748, 24 h; outline: as §4
# [39] = system: Candida albicans; assay: Fungicidal activity against Candida albicans MTCC 7315 after 24 hrs; type: functional; details: MTCC 7315, 24 h; outline: as §4
# [40] = system: Candida parapsilosis; assay: Fungicidal activity against Candida parapsilosis MTCC 1744 after 24 hrs; type: functional; details: Lodderomyces parapsilosis, MTCC 1744, 24 h
# Outline: (§5)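 Broth dilution in Mueller Hinton broth with serial compound concentrations from […]. Overnight Candida cultures added to a final 1.5 × 10^8 CFU/mL (0.5 McFarland). Incubated 24 h at 37 °C, then 10 µL of each tube plated on Mueller Hinton agar for 24 h at 37 °C. MFC taken as the lowest concentration that kills the strain. Run in duplicate.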
# [41] = system: [Candida] aaseri; assay: Fungicidal activity against Candida aaseri MTCC 1962 after 24 hrs; type: functional; details: Yamadazyma aaseri, MTCC 1962, 24 h; outline: as §4
# [42] = system: Nakaseomyces glabratus; assay: Fungicidal activity against Candida glabrata MTCC 3019 after 24 hrs; type: functional; details: MTCC 3019, 24 h; outline: as §4
# [43] = system: Pichia kudriavzevii; assay: Fungicidal activity against Candida krusei MTCC 3020 after 24 hrs; type: functional; details: MTCC 3020, 24 h; outline: as §5
# [44] = system: Pichia sporocuriosa; assay: Fungicidal activity against Issatchenkia hanoiensis MTCC 4755 after 24 hrs; type: functional; details: MTCC 4755, 24 h; outline: as §5
# [45] = system: Staphylococcus aureus; assay: Antibiofilm activity against Staphylococcus aureus MTCC 96 incubated for 24 hrs under static condition by crystal violet staining-based assay; type: functional
# Outline: (§6)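 Strains grown overnight in tryptone soy broth with 0.5% glucose. Compound (250 to 0) mixed with inoculum at 5 × 10^5 CFU/mL in polystyrene microtiter plates. Non-adherent cells washed off with PBS; wells stained with 0.1% crystal violet, dye solubilised in 95% ethanol, absorbance read at 540 nm. IC50 for 50% biofilm inhibition taken from dose-response curves. Triplicates, mean ± S.D.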
# [46] = system: Bacillus subtilis; assay: Antibiofilm activity against Bacillus subtilis MTCC 121 incubated for 24 hrs under static condition by crystal violet staining-based assay; type: functional; outline: as §6
# [47] = system: Staphylococcus aureus; assay: Antibiofilm activity against Staphylococcus aureus MLS16 MTCC 2940 incubated for 24 hrs under static condition by crystal violet staining-based assay; type: functional; outline: as §6
# [48] = system: Micrococcus luteus; assay: Antibiofilm activity against Micrococcus luteus MTCC 2470 incubated for 24 hrs under static condition by crystal violet staining-based assay; type: functional; outline: as §6
# [49] = system: Raoultella planticola; assay: Antibiofilm activity against Klebsiella planticola MTCC 530 incubated for 24 hrs under static condition by crystal violet staining-based assay; type: functional; outline: as §6
# [50] = system: Escherichia coli; assay: Antibiofilm activity against Escherichia coli MTCC 739 incubated for 24 hrs under static condition by crystal violet staining-based assay; type: functional; outline: as §6
# [51] = system: Pseudomonas aeruginosa; assay: Antibiofilm activity against Pseudomonas aeruginosa MTCC 2453 incubated for 24 hrs under static condition by crystal violet staining-based assay; type: functional; outline: as §6
smiles,measurement,setting,value
CCCCCCCCC[C@H](O)[C@H](N)CO,IC50,[1],33.6 µM
same,IC50,[2],34.1 µM
same,MIC,[3],7.8 µg/mL
same,MIC,[4],3.9 µg/mL
same,MIC,[5],3.9 µg/mL
same,MIC,[6],3.9 µg/mL
same,MIC,[7],15.6 µg/mL
same,MIC,[8],7.8 µg/mL
same,MIC,[9],7.8 µg/mL
same,MIC,[10],15.6 µg/mL
same,MIC,[11],15.6 µg/mL
same,MIC,[12],15.6 µg/mL
same,MIC,[13],7.8 µg/mL
same,MIC,[14],15.6 µg/mL
same,MIC,[15],15.6 µg/mL
same,MIC,[16],7.8 µg/mL
same,MIC,[17],15.6 µg/mL
same,MIC,[18],31.2 µg/mL
same,MIC,[19],31.2 µg/mL
same,MIC,[20],15.6 µg/mL
same,MIC,[21],15.6 µg/mL
same,MIC,[22],7.8 µg/mL
same,MIC,[23],15.6 µg/mL
same,MBC,[24],7.8 µg/mL
same,MBC,[25],7.8 µg/mL
same,MBC,[26],7.8 µg/mL
same,MBC,[27],7.8 µg/mL
same,MBC,[28],31.2 µg/mL
same,MBC,[29],15.6 µg/mL
same,MBC,[30],15.6 µg/mL
same,MFC,[31],15.6 µg/mL
same,MFC,[32],31.2 µg/mL
same,MFC,[33],15.6 µg/mL
same,MFC,[34],15.6 µg/mL
same,MFC,[35],31.2 µg/mL
same,MFC,[36],15.6 µg/mL
same,MFC,[37],15.6 µg/mL
same,MFC,[38],31.2 µg/mL
same,MFC,[39],62.5 µg/mL
same,MFC,[40],62.5 µg/mL
same,MFC,[41],31.2 µg/mL
same,MFC,[42],15.6 µg/mL
same,MFC,[43],15.6 µg/mL
same,MFC,[44],31.2 µg/mL
same,IC50,[45],4.5 µg/mL
same,IC50,[46],2.6 µg/mL
same,IC50,[47],2.1 µg/mL
same,IC50,[48],2.3 µg/mL
same,IC50,[49],9.2 µg/mL
same,INH,[50],4.6 µg/mL
same,INH,[51],3.9 µg/mL
